ChEMBL document CHEMBL1129282, “High-affinity partial agonist imidazo[1,5-a]quinoxaline amides, carbamates, and ureas at the gamma-aminobutyric acid A/benzodiazepine receptor complex” (J Med Chem, 1996)
Active and inactive are the calls of the source.

Key:
[1] = biological target: GABA-A receptor; anion channel; assay: Inhibition of [3H]flunitrazepam binding to GABA-A receptor of rat cortical membranes; format: cell membranes, Membrane
Rattus norvegicus [2] = species: Rattus norvegicus; assay: In vitro [36Cl]-uptake in rat cerebrocortical synaptoneurosomes; format: functional; parameters: unit not given here
How it was run: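 Rat cerebrocortical synaptoneurosomes (1 mg protein) preincubated 5 min at 30 °C, then mixed with medium containing 0.2 µCi Na36Cl/mL, 118 mM NaCl, 5 mM KCl, 1.8 mM MgSO4, 20 mM Hepes/Tris pH 7.0, ± drug (methanol ≤0.4%). Uptake stopped after 5 s with ice-cold buffer, rapid filtration, four washes, radioactivity counted.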

Rattus norvegicus [3] = assay: Antagonistic activity against metrazole-induced clonic convulsions in rat after ip injection; format: functional
[4] = biological target: GABA-A receptor; anion channel (Rattus norvegicus) (UniProt O09028+P15431+P18506+P18508+P19969+P20236+P23574+P23576+P28471+P28473+P30191+P62813+P63079+P63138+Q91ZM7+Q9ES14); settings: Brain, Brain membranes
Mus musculus [5] = assay: Ethanol potentiation activity was measured as loss of righting reflex in male CF-1 mice after oral administration; format: functional
Mus musculus [6] = assay: In vivo antagonistic activity against benzodiazepine in mice after ip administration; format: functional
How it was run: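 Male CF-1 mice injected ip simultaneously with triazolam 1 mg/kg and test compound starting at […], in 0.25% aqueous methyl cellulose. Loss of traction scored 15 min later. Absence of triazolam effect indicated antagonism; lower doses at 0.5 log intervals then tested to establish ED50.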

Mus musculus [7] = assay: Ethanol potentiation activity was measured as loss of traction response in male CF-1 mice after oral administration; format: functional
Mus musculus [8] = species: Mus musculus; assay: Acute electroshock physical dependence activity was evaluated; A=Active; format: functional, organism-based
How it was run: (§1)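 Male CF-1 mice, 10/group, dosed sc twice daily (0800, and 1600 at twice the 0800 dose) for 3 days. 24 h after last dose, iv flumazenil 2.5 mg/kg in 5% aqueous N,N-dimethylacetamide. Electroshock seizure threshold (MA50) measured 5 min later versus saline-treated, flumazenil-injected controls. Compound scored active if threshold lowered beyond control interval.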

Mus musculus [9] = species: Mus musculus; assay: Acute electroshock physical dependence activity was evaluated; IA=Inactive; format: functional, organism-based; how it was run: as §1

Row | SMILES | Ki [1] [nM] | [35S] TBPS shift [4] | 36Cl- uptake (Rattus norvegicus [2]) | ED50 (Rattus norvegicus [3]) [mg/kg] | ED50 (Mus musculus [5]) [mg/kg] | ED50 (Mus musculus [6]) [mg/kg] | ED50 (Mus musculus [7]) [mg/kg] | Activity (Mus musculus [8]) | Activity (Mus musculus [9])
1 | CC(C)(C)c1nc(-c2ncn3c2CN(C(=O)N2CCCC2)c2ccccc2-3)no1 | 14.7 | 0.76 | 1.2 | 18 |  |  |  |  | 
2 | CCc1nc(-c2ncn3c2CN(C(=O)N2CCCC2)c2ccccc2-3)no1 | 0.65 | 0.39 | 0.25 | > 50 |  |  |  |  | 
3 | O=C(c1ccc[nH]1)N1Cc2c(-c3noc(C4CC4)n3)ncn2-c2ccccc21 | 1.1 | 0.92 | 1.1 | 4.4 |  |  |  |  | 
4 | O=C(c1ccco1)N1Cc2c(-c3noc(C4CC4)n3)ncn2-c2ccccc21 | 0.43 | 0.98 | 0.55 | 21 |  |  |  |  | 
5 | O=C(N1CCCC1)N1Cc2c(-c3noc(C4CC4)n3)ncn2-c2cccc(F)c21 | 0.64 | 1 | 0.59 | > 50 |  |  |  |  | 
6 | CN(C)C(=O)N1Cc2c(-c3noc(C4CC4)n3)ncn2-c2ccc(F)cc21 | 0.61 | 0.99 | 0.95 |  |  |  |  |  | 
7 | O=C(Nc1ccccc1)N1Cc2c(-c3noc(C4CC4)n3)ncn2-c2ccccc21 | 16 | 1.3 | 0.29 | > 50 |  |  |  |  | 
8 | O=C(N1CCCC1)N1Cc2c(-c3noc(C4CC4)n3)ncn2-c2cccc(Cl)c21 |  | 0.6 | 0.56 | > 50 |  |  |  |  | 
9 | O=C(N1CCCC1)N1Cc2c(-c3noc(C4CC4)n3)ncn2-c2ccc(F)cc21 | 0.56 | 1.25 | 0.69 | > 50 |  |  |  |  | 
10 | O=C(N1CCCC1)N1Cc2c(-c3noc(C4CC4)n3)ncn2-c2ccccc21 | 0.45 | 0.41 | 0.5 | 0.24 |  |  |  |  | 
11 | CN(C)C(=O)N1Cc2c(-c3noc(C4CC4)n3)ncn2-c2ccc(Cl)cc21 | 3.7 | 0.88 |  |  |  |  |  |  | 
12 | O=C(N1CCCC1)N1Cc2c(-c3noc(C4CC4)n3)ncn2-c2ccc(Cl)cc21 | 1.1 | 0.93 |  | 0.6 | > 30 | > 30 | 0.4 |  | inactive
13 | O=C(c1ccccn1)N1Cc2c(-c3noc(C4CC4)n3)ncn2-c2ccccc21 | 1.1 | 0.27 |  | > 50 |  |  |  |  | 
14 | O=C(Sc1ccccc1)N1Cc2c(-c3noc(C4CC4)n3)ncn2-c2ccccc21 | 11 | 1.1 | 0.5 | > 50 |  |  |  |  | 
15 | CCN(CC)C(=O)N1Cc2c(-c3noc(C4CC4)n3)ncn2-c2ccccc21 | 0.85 | 0.82 | 0.62 | 15 | > 30 | 4 | > 30 |  | inactive
16 | CN(C)C(=O)N1Cc2c(-c3noc(C4CC4)n3)ncn2-c2cccc(Cl)c21 | 0.71 | 0.62 | 0.83 | > 50 |  |  |  |  | 
17 | O=C(N1CCOCC1)N1Cc2c(-c3noc(C4CC4)n3)ncn2-c2ccccc21 | 0.81 | 0.84 | 0.15 | 0.84 |  |  |  |  | 
18 | CC(C)c1nc(-c2ncn3c2CN(C(=O)N2CCCC2)c2ccccc2-3)no1 | 1.1 | 0.69 | 0.4 | 11 | > 30 | > 30 | 17 |  | inactive

Further lines, with some results ahead:

Row | Ki [1] [nM] | [35S] TBPS shift [4] | SMILES | 36Cl- uptake (Rattus norvegicus [2]) | ED50 (Rattus norvegicus [3]) [mg/kg] | ED50 (Mus musculus [5]) [mg/kg] | ED50 (Mus musculus [6]) [mg/kg] | ED50 (Mus musculus [7]) [mg/kg] | Activity (Mus musculus [8]) | Activity (Mus musculus [9])
19 |  | 0.7 | CC(=O)N1c2ccccc2-n2cnc(-c3noc(C4CC4)n3)c2C1(C)C |  | 30 |  |  |  |  | 
20 | 86 | 0.6 | CC1(C)c2c(-c3noc(C4CC4)n3)ncn2-c2ccccc2N1C(N)=O | 0.22 | > 50 |  |  |  |  | 
21 | 2.8 | 0.95 | CNC(=O)N1Cc2c(-c3noc(C4CC4)n3)ncn2-c2ccccc21 | 0.53 | 11 | 11 | 22 | 2.7 | Active | 
22 | 21 | 0.71 | CNC(=O)N1c2ccccc2-n2cnc(-c3noc(C4CC4)n3)c2C1(C)C | 0.67 | > 50 |  |  |  |  | 
23 | 3.3 | 0.67 | CC1(C)c2c(-c3noc(C4CC4)n3)ncn2-c2ccc(Cl)cc2N1C(=O)N1CCCC1 | 1.04 | 35 | > 30 | 9 | 0.2 |  | inactive
24 | 1.3 | 0.92 | CSC(=O)N1Cc2c(-c3noc(C4CC4)n3)ncn2-c2ccccc21 | 0.73 | 6.2 | > 30 | > 30 | 0.3 | Active | 
25 | 2.1 | 1.1 | CCSC(=O)N1Cc2c(-c3noc(C4CC4)n3)ncn2-c2ccccc21 | 1.1 | 1.3 |  |  |  |  | 
26 | 1.8 | 1.1 | CC(C)OC(=O)N1Cc2c(-c3noc(C4CC4)n3)ncn2-c2ccccc21 |  | 1.9 |  |  |  |  | 
27 | 5.1 | 0.8 | CSC(=O)N1c2ccccc2-n2cnc(-c3noc(C4CC4)n3)c2C1(C)C | 1 | > 50 |  |  |  |  | 
28 | 1.5 | 0.7 | COC(=O)N1Cc2c(-c3noc(C4CC4)n3)ncn2-c2ccccc21 |  | 4.4 |  |  |  |  | 
29 | 7.2 | 0.61 | NC(=O)N1Cc2c(-c3noc(C4CC4)n3)ncn2-c2ccccc21 | 0.75 | 13 |  |  |  |  | 
30 | 2.9 | 0.84 | CC1(C)c2c(-c3noc(C4CC4)n3)ncn2-c2ccccc2N1C(=O)N1CCCC1 | 0.5 | > 50 |  |  |  |  | 
31 | 3.4 | 1.1 | CC(C)NC(=O)N1Cc2c(-c3noc(C4CC4)n3)ncn2-c2ccccc21 |  | 11 |  |  |  |  | 
32 |  | 2.9 | CC(C)(C)OC(=O)N1Cc2c(-c3noc(C4CC4)n3)ncn2-c2ccccc21 |  | 0.06 |  |  |  |  | 
33 | 3.1 | 0.97 | CN(C)C(=O)N1c2ccccc2-n2cnc(-c3noc(C4CC4)n3)c2C1(C)C | 0.34 | > 50 |  |  |  |  | 
34 | 143 | 0.73 | O=C(N1Cc2c(-c3noc(C4CC4)n3)ncn2-c2ccccc21)C(F)(F)F |  | 35 |  |  |  |  | 
35 |  | 0.8 | COC(=O)N1c2ccccc2-n2cnc(-c3noc(C4CC4)n3)c2C1(C)C | 0.4 | > 50 |  |  |  |  | 
36 | 3.1 | 0.79 | CN(C)C(=O)N1c2cc(Cl)ccc2-n2cnc(-c3noc(C4CC4)n3)c2C1(C)C | 1.33 | 7.4 | 17 |  | 3 | Active | 
